Source: ChEMBL document CHEMBL3868624, “Design, synthesis, biological evaluation, and molecular modeling studies of chalcone-rivastigmine hybrids as cholinesterase inhibitors” (Bioorg Med Chem, 2017)
Active and inactive are the calls of the source. The rule behind the calls is not given here.

Assays:
[1] = Cytotoxicity against human SH-SY5Y cells assessed as cell viability at 6.25 uM after 48 hrs by MTT assay relative to control; assay type: toxicity, cell-based; conditions: read-out: Activity
Procedure, shortened: (§1)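 SH-SY5Y cells seeded at 5×10³ per well and grown 16-18 h, then exposed to 6.25, 12.5, 25, 50 or 100 µM compound for 48 h. MTT (2.5 mg/mL solution) was added for 4 h at 37 °C, 5% CO₂. Formazan was dissolved in DMSO and absorbance read at 490 nm. Viability is relative to control, mean ± SEM of experiments in triplicate.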

[2] = target: T1, Cholinesterase (Homo sapiens, UniProt P06276); assay: Inhibition of human serum BChE using S-Butyrylthiocholine iodide as substrate preincubated for 15 mins followed by substrate addition by Ellman's method
T1 sequence (P06276 whole entry): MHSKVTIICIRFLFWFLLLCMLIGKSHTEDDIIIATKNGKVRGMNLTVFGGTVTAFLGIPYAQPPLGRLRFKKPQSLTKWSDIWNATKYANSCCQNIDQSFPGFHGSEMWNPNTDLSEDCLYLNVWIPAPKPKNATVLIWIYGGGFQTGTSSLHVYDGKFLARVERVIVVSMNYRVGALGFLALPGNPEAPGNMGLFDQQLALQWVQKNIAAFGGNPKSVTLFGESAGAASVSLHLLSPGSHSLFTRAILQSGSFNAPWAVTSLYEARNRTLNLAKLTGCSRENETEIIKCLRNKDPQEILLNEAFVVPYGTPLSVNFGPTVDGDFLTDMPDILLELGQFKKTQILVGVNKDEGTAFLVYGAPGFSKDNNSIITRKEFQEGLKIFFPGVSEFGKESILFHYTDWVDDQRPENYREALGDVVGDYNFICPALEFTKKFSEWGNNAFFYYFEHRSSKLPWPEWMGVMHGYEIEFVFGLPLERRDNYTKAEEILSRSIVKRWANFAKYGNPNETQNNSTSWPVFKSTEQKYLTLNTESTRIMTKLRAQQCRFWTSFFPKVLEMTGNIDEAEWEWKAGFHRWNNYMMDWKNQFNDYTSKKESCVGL
Procedure, shortened: (§2)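 Ellman assay in phosphate buffer pH 8.0 (0.08 M Na₂HPO₄/0.02 M NaH₂PO₄). hAChE at 0.004 U/mL or hBChE at 0.002 U/mL was preincubated with compound for 15 min at 37 °C. DTNB and ATC (hAChE) or BTC (hBChE) were added, each 50 µM final. A412 was read over 5 min and inhibition set against no-compound wells. IC50 from a variable-slope fit, mean ± SD of three independent experiments.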

[3] = target: T1, Cholinesterase; assay: Inhibition of human serum BChE using S-Butyrylthiocholine iodide as substrate at 10 uM preincubated for 15 mins followed by substrate addition by Ellman's method
[4] = Cytotoxicity against human SH-SY5Y cells assessed as cell viability at 12.5 uM after 48 hrs by MTT assay relative to control; assay type: toxicity, cell-based; conditions: read-out: Activity; procedure, shortened: as §1
[5] = Cytotoxicity against human SH-SY5Y cells assessed as cell viability at 25 uM after 48 hrs by MTT assay relative to control; assay type: toxicity, cell-based; conditions: read-out: Activity; procedure, shortened: as §1
[6] = Cytotoxicity against human SH-SY5Y cells assessed as cell viability at 50 uM after 48 hrs by MTT assay relative to control; assay type: toxicity, cell-based; conditions: read-out: Activity; procedure, shortened: as §1
[7] = Cytotoxicity against human SH-SY5Y cells assessed as cell viability at 100 uM after 48 hrs by MTT assay relative to control; assay type: toxicity, cell-based; conditions: read-out: Activity; procedure, shortened: as §1
[8] = target: T2, Acetylcholinesterase (Homo sapiens, UniProt P22303); assay: Inhibition of human recombinant AChE using acetylthiocholine iodide as substrate preincubated for 15 mins followed by substrate addition by Ellman's method; procedure, shortened: as §2
T2 sequence (P22303 whole entry): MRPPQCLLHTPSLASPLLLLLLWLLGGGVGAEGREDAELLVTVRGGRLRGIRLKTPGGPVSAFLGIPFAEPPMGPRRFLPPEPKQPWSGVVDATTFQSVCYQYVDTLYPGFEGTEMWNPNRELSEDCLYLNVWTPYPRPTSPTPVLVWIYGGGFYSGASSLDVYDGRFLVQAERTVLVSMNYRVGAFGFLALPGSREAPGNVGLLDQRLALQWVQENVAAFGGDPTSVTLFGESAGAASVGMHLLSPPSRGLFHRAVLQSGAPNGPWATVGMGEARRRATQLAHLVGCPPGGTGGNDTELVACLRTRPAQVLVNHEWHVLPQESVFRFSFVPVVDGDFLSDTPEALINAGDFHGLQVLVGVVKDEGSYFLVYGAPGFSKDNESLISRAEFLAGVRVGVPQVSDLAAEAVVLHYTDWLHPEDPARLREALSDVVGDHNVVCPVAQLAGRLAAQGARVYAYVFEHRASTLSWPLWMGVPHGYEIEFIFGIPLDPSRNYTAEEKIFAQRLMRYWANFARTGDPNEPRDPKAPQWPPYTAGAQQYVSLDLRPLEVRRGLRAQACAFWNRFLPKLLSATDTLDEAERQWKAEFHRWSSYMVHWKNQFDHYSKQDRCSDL

[9] = test system: SH-SY5Y; assay: Antioxidant activity against t-BHP-induced oxidative stress in human SH-SY5Y cells assessed as inhibition of ROS production at 1 to 5 uM after 24 hrs by DCFH-DA probe based flow cytometric analysis; assay type: functional, cell-based
Procedure, shortened: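 SH-SY5Y cells seeded at 5×10^4 per well, left 16-18 h, then exposed to compound for 24 h. Cells were washed in PBS and loaded with 5 μM DCFH-DA together with 100 μM t-BHP in PBS, 30 min at 37 °C, 5% CO2. After washing and resuspension, flow cytometry read ex 488/em 525 nm. Value reported as (FIsample−FIblank)/(FIcontrol−FIblank)×100%, untreated cells as control, curcumin as positive control.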

[10] = target: T2, Acetylcholinesterase; assay: Non-competitive inhibition of human recombinant AChE using acetylthiocholine iodide as substrate preincubated for 15 mins followed by substrate addition by Lineweaver-Burk plot analysis
Procedure, shortened: (§3)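 For kinetics, hAChE (0.004 U/mL) or hBChE (0.002 U/mL) was preincubated 15 min at 37 °C with inhibitor at three concentrations spanning 100-900 nM. DTNB was then added, followed by ATC or BTC at six serial concentrations from 0.125 to 1 mM. A412 was read for 5 min at 1-min intervals. Km and Vmax came from Michaelis-Menten fits, and mechanism from Lineweaver-Burk plots.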

[11] = target: T1, Cholinesterase; assay: Non-competitive inhibition of human serum BChE using S-Butyrylthiocholine iodide as substrate preincubated for 15 mins followed by substrate addition by Lineweaver-Burk plot analysis; procedure, shortened: as §3

Row | Compound | viability at 48 h, 6.25 µM [1] [%] | IC50 [2] [µM] | inhibition [3] [%] | viability at 48 h, 12.5 µM [4] [%] | viability at 48 h, 25 µM [5] [%] | viability at 48 h, 50 µM [6] [%] | viability at 48 h, 100 µM [7] [%] | IC50 [8] [µM] | inhibition [9] | Ki [10] [µM] | Ki [11] [µM]
1 | CCN(C)C(=O)Oc1cccc(C(=O)/C=C/c2ccc(OC)cc2)c1 | 101 | 3.93 | > 50 | 100 | 85.1 | 66.3 | 0.63 |  |  |  | 
2 | CN(C)C(=O)Oc1cc(OC(=O)N(C)C)cc(C(=O)/C=C/c2ccc(O)cc2)c1 |  |  | < 50 |  |  |  |  |  |  |  | 
3 | CCN(CC)C(=O)Oc1cccc(C(=O)/C=C/c2ccc(O)cc2)c1 |  |  | < 50 |  |  |  |  |  |  |  | 
4 | COc1ccc(/C=C/C(=O)c2cccc(OC(=O)N(C(C)C)C(C)C)c2)cc1 |  |  | < 50 |  |  |  |  |  |  |  | 
5 | CCN(C)C(=O)Oc1ccc(/C=C/C(=O)c2cccc(O)c2)cc1 | 96.1 | 5.6 | > 50 | 93.9 | 67.1 | 16.5 | 0.81 |  |  |  | 
6 | CCN(CC)C(=O)Oc1cccc(C(=O)/C=C/c2ccc(OC)cc2)c1 |  |  | < 50 |  |  |  |  |  |  |  | 
7 | CCN(C)C(=O)Oc1cccc(/C=C/C(=O)c2cccc(O)c2)c1 | 101 | 2.87 | > 50 | 88.2 | 53 | 11.2 | 0.16 |  |  |  | 
8 | CCN(C)C(=O)Oc1cc(OC(=O)N(C)CC)cc(C(=O)/C=C/c2ccc(O)cc2)c1 |  |  | < 50 |  |  |  |  |  |  |  | 
9 | CCN(C)C(=O)Oc1ccc(/C=C/C(=O)c2ccc(O)cc2)cc1 | 91.7 | 6.08 | > 50 | 80.8 | 51.5 | 22.4 | 1.39 |  |  |  | 
10 | CN(C)C(=O)Oc1ccccc1C(=O)/C=C/c1ccc(O)cc1 |  |  | < 50 |  |  |  |  |  |  |  | 
11 | COc1ccc(/C=C/C(=O)c2ccc(O)cc2)cc1 |  |  | < 50 |  |  |  |  |  |  |  | 
12 | COc1ccc(/C=C/C(=O)c2ccc(OC(=O)N(C)C)cc2)cc1 |  |  | < 50 |  |  |  |  |  |  |  | 
13 | COc1ccc(/C=C/C(=O)c2cccc(OC(=O)N(C)C)c2)cc1 | 101 | 3.37 | > 50 | 95.3 | 74.3 | 20 | 0.67 | 8.05 |  |  | 
14 | CN(C)C(=O)Oc1cccc(/C=C/C(=O)c2ccc(O)cc2)c1 | 83.9 | 2.19 | > 50 | 69.9 | 46.2 | 11.2 | 4.37 |  |  |  | 
15 | CN(C)C(=O)Oc1ccc(/C=C/C(=O)c2ccc(O)cc2)cc1 | 100 | 4.48 | > 50 | 86.6 | 60.4 | 28.9 | 13.1 |  |  |  | 
16 | CCN(C)C(=O)Oc1ccccc1C(=O)/C=C/c1ccc(O)cc1 | 86 | 4.37 to 5.97 | > 50 | 76.4 | 64.7 | 51.7 | 52.2 |  |  |  | 
17 | CCN(C)C(=O)Oc1ccc(C(=O)/C=C/c2ccc(OC)cc2)cc1 | 95.5 | 7.36 | > 50 | 86.1 | 83.2 | 52.7 | 0.22 |  |  |  | 
18 | CCN(C)C(=O)Oc1cccc(/C=C/C(=O)c2ccc(O)cc2)c1 | 95.1 | 2.52 | > 50 | 88.7 | 60.2 | 16.6 | 2.97 |  |  |  | 
19 | CC(C)N(C(=O)Oc1cccc(C(=O)/C=C/c2ccc(O)cc2)c1)C(C)C |  |  | < 50 |  |  |  |  |  |  |  | 
20 | COc1cc(/C=C/C(=O)CC(=O)/C=C/c2ccc(O)c(OC)c2)ccc1O |  |  |  |  |  |  |  |  | Active |  | 
21 | CN(C)C(=O)Oc1cccc(C(=O)/C=C/c2ccc(O)cc2)c1 | 102 | 0.36 | > 50 | 96.5 to 96.7 | 94.6 | 71.8 | 48.3 | 0.87 |  | 0.52 | 0.16
22 | CN(C)C(=O)Oc1cccc(/C=C/C(=O)c2cccc(O)c2)c1 | 85.9 | 1.91 | > 50 | 82.6 | 57.1 | 15.1 | 1.03 |  |  |  | 
23 | CCN(C)C(=O)Oc1ccc(C(=O)/C=C/c2ccc(O)cc2)cc1 |  |  | < 50 |  |  |  |  |  |  |  | 
24 | COc1ccc(/C=C/C(=O)c2cccc(O)c2)cc1 |  |  | < 50 |  |  |  |  |  |  |  | 
25 | CN(C)C(=O)Oc1ccc(/C=C/C(=O)c2cccc(O)c2)cc1 |  |  | < 50 |  |  |  |  |  |  |  | 
26 | CCN(C)C(=O)Oc1cccc([C@H](C)N(C)C)c1 [RIVASTIGMINE] | 98.5 |  |  | 94.7 | 86.6 | 72.7 | 56.4 |  |  |  | 
27 | CN(C)C(=O)Oc1ccc(C(=O)/C=C/c2ccc(O)cc2)cc1 |  |  | < 50 |  |  |  |  |  |  |  | 
28 | CCN(C)C(=O)Oc1cccc(C(=O)/C=C/c2ccc(O)cc2)c1 | 96.2 | 4.37 | > 50 | 68 | 49.2 | 17.4 | 5.42 |  |  |  | 
